From ChEMBL document CHEMBL1126794, “2-(Quinuclidin-3-yl)pyrido[4,3-b]indol-1-ones and isoquinolin-1-ones. Potent conformationally restricted 5-HT3 receptor antagonists” (J Med Chem, 1993) come the findings set out here.

Broadly, the pKi is −log10 of the Ki, conventionally taken in molar units.

For assay [1], the system named is Mustela putorius furo. Description: Inhibition of emesis induced by peroral administration of cisplatin in 5 ferrets at 0.03 mg/kg (p<0.005). To be noted: route oral. The assay is classed as functional.
The test system of assay [2] is Mustela putorius furo. Description: Inhibition of emesis induced by peroral administration of cisplatin in 6 ferrets at 0.01 mg/kg (p<0.005). Type of assay: functional. To be noted: route oral.
For assay [3], the system named is Mustela putorius furo. Kind of assay: Inhibition of emesis induced by intravenous administration of cisplatin in 5 ferrets at 0.003 mg/kg. Type of assay: functional.
The subject of assay [4] is Canis familiaris. Kind of assay: Inhibition of emesis induced by intravenous administration of cisplatin in 6 dogs at 0.001 mg/kg (p<0.05). The assay is classed as functional, Canis lupus familiaris.
Assay [5] deals with Canis familiaris. Kind of assay: Inhibition of emesis induced by peroral administration of cisplatin in 6 dogs at 0.03 mg/kg (p<0.01). The settings on record: route oral. Type of assay: functional, Canis lupus familiaris.
Assay [6] has as its system Mustela putorius furo. Description: Inhibition of emesis induced by intravenous administration of cisplatin in 5 ferrets at 0.03 mg/kg (p<0.005). The assay is classed as functional.
In assay [7] the test system is Mustela putorius furo. Description: Inhibition of emesis induced by peroral administration of cisplatin in 6 ferrets at 0.003 mg/kg (p<0.05). The assay is classed as functional. To be noted: route oral.
Assay [8] concerns Mustela putorius furo. Description: Inhibition of emesis induced by intravenous administration of cisplatin in 9 ferrets at 0.001 mg/kg. Type of assay: functional.
For assay [9], the system named is Mustela putorius furo. Kind of assay: Inhibition of emesis induced by peroral administration of cisplatin in 6 ferrets at 0.001 mg/kg. Type of assay: functional. To be noted: route oral.
The subject of assay [10] is Canis familiaris. Description: Inhibition of emesis induced by intravenous administration of cisplatin in 6 dogs at 0.03 mg/kg (p<0.01). Type of assay: functional, Canis lupus familiaris.
The subject of assay [11] is Mustela putorius furo. Kind of assay: Inhibition of emesis induced by intravenous administration of cisplatin in 6 ferrets at 0.1 mg/kg (p<0.005). Type of assay: functional.
Assay [12] relates to Mustela putorius furo. Description: Inhibition of emesis induced by intravenous administration of cisplatin in 6 ferrets at 0.01 mg/kg (p<0.005). Type of assay: functional.
The test system of assay [13] is Canis familiaris. Description: Inhibition of emesis induced by peroral administration of cisplatin in 6 dogs at 0.003 mg/kg. Type of assay: functional, Canis lupus familiaris. To be noted: route oral.
For assay [14], the system named is Canis familiaris. Kind of assay: Inhibition of emesis induced by peroral administration of cisplatin in 6 dogs at 0.1 mg/kg (p<0.01). To be noted: route oral. Type of assay: functional, Canis lupus familiaris.
Assay [15] concerns the target T1, Serotonin 3 (5-HT3) receptor (Rattus norvegicus, UniProt P35563+Q9JJ16).
T1 sequence (P35563 whole entry): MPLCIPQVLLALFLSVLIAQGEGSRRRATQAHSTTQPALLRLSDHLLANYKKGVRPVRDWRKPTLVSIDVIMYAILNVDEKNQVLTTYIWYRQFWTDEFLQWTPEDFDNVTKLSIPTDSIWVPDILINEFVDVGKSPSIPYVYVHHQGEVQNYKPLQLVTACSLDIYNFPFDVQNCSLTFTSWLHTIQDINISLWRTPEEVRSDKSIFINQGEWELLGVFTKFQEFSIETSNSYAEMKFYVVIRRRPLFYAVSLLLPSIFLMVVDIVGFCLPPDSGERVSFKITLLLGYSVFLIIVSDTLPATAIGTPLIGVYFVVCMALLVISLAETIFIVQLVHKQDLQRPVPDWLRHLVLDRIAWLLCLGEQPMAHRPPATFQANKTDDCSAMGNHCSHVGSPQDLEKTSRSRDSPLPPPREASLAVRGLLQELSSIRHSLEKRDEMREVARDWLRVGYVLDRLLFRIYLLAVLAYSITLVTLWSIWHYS
T1 sequence (Q9JJ16 whole entry): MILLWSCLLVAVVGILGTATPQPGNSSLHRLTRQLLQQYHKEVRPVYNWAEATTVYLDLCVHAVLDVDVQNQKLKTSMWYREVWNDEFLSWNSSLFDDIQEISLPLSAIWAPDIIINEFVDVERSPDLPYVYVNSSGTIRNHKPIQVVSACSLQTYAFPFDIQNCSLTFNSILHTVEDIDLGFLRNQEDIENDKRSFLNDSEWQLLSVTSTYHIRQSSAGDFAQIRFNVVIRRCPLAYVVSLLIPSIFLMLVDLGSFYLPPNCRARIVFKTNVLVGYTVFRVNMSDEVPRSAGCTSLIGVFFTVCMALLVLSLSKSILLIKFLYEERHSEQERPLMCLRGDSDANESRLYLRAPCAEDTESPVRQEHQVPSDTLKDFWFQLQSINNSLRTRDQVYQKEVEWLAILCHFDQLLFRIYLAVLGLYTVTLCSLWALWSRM
Kind of assay: Binding affinity against 5-hydroxytryptamine 3 (5-HT3) receptor in rat brain cortical membranes using radioligand [3H]quipazine. Type of assay: cell membranes. In a few lines:
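Rat cerebral cortex membranes, washed in 50 mM Tris pH 7.4, incubated 45 min at 25 °C in Tris-Krebs buffer pH 7.4 with 0.3–0.7 nM [3H]quipazine plus 0.1 μM paroxetine. Ten test concentrations from 1e-12 to 1e-4 M. Nonspecific binding defined with 1.0 μM racemic zacopride. Filtration, scintillation counting, IC50 by iterative fit, Ki by Cheng-Prusoff. Means of ≥3 determinations, or of two.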

Assay [16] deals with Canis familiaris. Kind of assay: Inhibition of emesis induced by peroral administration of cisplatin in 6 dogs at 0.01 mg/kg (p<0.01). Type of assay: functional, Canis lupus familiaris. The settings on record: route oral.
The subject of another assay is Rattus norvegicus. Kind of assay: Potency to inhibit bradycardiac effect measured by Von Bezold-Jarisch assay in 8 anesthetized rats. The assay is classed as functional. To be noted: read-out: ID50 (the source's name). The essentials: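 Male Sprague-Dawley rats, 250–380 g, under urethane (1.5 g/kg ip), with cannulated trachea and femoral veins; heart rate recorded by ECG. Lowest consistent bradycardic dose of 2-methyl-5-HT titrated iv, then given every 12 min. Increasing iv doses given 5 min before each challenge, with saline vehicle group.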

Assay [17] concerns Mustela putorius furo. Kind of assay: Inhibition of emesis induced by peroral administration of cisplatin in 5 ferrets at 0.1 mg/kg (p<0.005). To be noted: route oral. The assay is classed as functional.
Assay [18] deals with Canis familiaris. Description: Inhibition of emesis induced by peroral administration of cisplatin in 6 dogs at 0.001 mg/kg. The assay is classed as functional, Canis lupus familiaris. To be noted: route oral.
The test system of assay [19] is Canis familiaris. Description: Inhibition of emesis induced by intravenous administration of cisplatin in 6 dogs at 0.003 mg/kg (p<0.01). Type of assay: functional, Canis lupus familiaris.

Molecules are shown by their SMILES. pKi: −log10 of the molar value.

As to `Cl.O=C1c2cccc3c2[C@H](CCC3)CN1[C@@H]1CN2CCC1CC2` [PALONOSETRON HYDROCHLORIDE], the “No. of emetic episodes” value with Mustela putorius furo [1] was determined as 1.8; with Mustela putorius furo [2] it was 2.17; in the assay with Mustela putorius furo [3], 0.6; in the assay on Canis familiaris [4] it was 7.17; in the assay with Canis familiaris [5], 2.67; in the assay on Mustela putorius furo [6] it was 0. Further, the “No. of emetic episodes” value is recorded as 7.17 with Mustela putorius furo [7]; 9.67 in the assay on Mustela putorius furo [8]; 15.17 with Mustela putorius furo [9]; 1.33 in the assay on Canis familiaris [10]; 0.17 in the assay with Mustela putorius furo [11]; 0 in the assay with Mustela putorius furo [12]. Besides, the “No. of emetic episodes” value was 16.17 in the assay on Canis familiaris [13]; 0 in the assay on Canis familiaris [14]; 4 in the assay with Canis familiaris [16]; 0.8 in the assay with Mustela putorius furo [17]; 12.83 with Canis familiaris [18]; 4.33 in the assay with Canis familiaris [19]. For the same compound, the pKi in assay [15] was 10.40. In addition, the ED50 in the assay with Rattus norvegicus came to 0.02 µg/kg.
